Where a SMILES comes first, the peptide text is derived from it. Bridges are numbered along the chain shown (N, C = ends). [ ]: non-standard residue; d: D form. The star is where a group is joined. X1 = CC[C@H](C)CCCCC(=O)*; Dab = NCC[C@H](N)C(=O)O
Assays:
[1] = rats; CMS and formed colistin; cited from earlier work
patients = settings: plasma colistin; cited from earlier work
[2] = Kidney PK of CMS/CMS-E2 and formed colistin/colistin B; type: in vivo, rats; settings: for Kp: kidney (cortex) / plasma, colistin/colistin B; for AUC0-inf formed colistin/colistin B in kidneys / Tmax formed colistin/colistin B in kidneys / t1/2 formed colistin/colistin B in kidneys / Cmax formed colistin/colistin B in kidneys / AUC0-inf CMS/CMS-E2 in kidneys / Tmax CMS/CMS-E2 in kidneys / t1/2 CMS/CMS-E2 in kidneys / Cmax CMS/CMS-E2 in kidneys: rat kidney cortex, LC-MS/MS; for AUC0-inf formed colistin/colistin B in kidneys / Tmax formed colistin/colistin B in kidneys / t1/2 formed colistin/colistin B in kidneys / AUC0-inf CMS/CMS-E2 in kidneys / Tmax CMS/CMS-E2 in kidneys / t1/2 CMS/CMS-E2 in kidneys: NCA; for Cmax formed colistin/colistin B in kidneys / Cmax CMS/CMS-E2 in kidneys: mean ± SD
How it was run: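 Male Sprague-Dawley rats (300 ± 15 g) got one i.p. dose in saline. At each sampling time rats were anaesthetised with tiletamine-zolazepam (40 mg/kg) and killed, and the left kidney was frozen at −70 °C. Kidney cortex was homogenised in saline (1:10 m/v, 1% BSA). Samples went through WCX solid-phase extraction with polymyxin B1 internal standard, then LC-MS/MS. Prodrug was calculated as total (after […] sulfuric acid hydrolysis) minus free colistin/colistin B. Parameters came from non-compartmental analysis.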

[3] = Plasma PK of CMS/CMS-E2 and formed colistin/colistin B; type: in vivo, rats; settings: rat plasma, LC-MS/MS, NCA, mean ± SD
How it was run: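 Male Sprague-Dawley rats were dosed once i.p. in saline, and serial jugular-vein blood was taken before and after dosing. Blood was heparinised (1%), spun at 4,982 × g for 10 min at 4 °C, and plasma stored at −70 °C. Plasma (40 µL) went through WCX solid-phase extraction with polymyxin B1 internal standard, then LC-MS/MS. Prodrug was total (acid-hydrolysed) minus free analyte. […] Values are mean ± SD, compared by Wilcoxon rank sum.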

[4] = PK-TD model, PK component; type: in vivo; settings: rats, one-compartment PK-TD model, mean ± SD
How it was run: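 Plasma prodrug and formed colistin/colistin B concentrations after i.p. dosing were fitted by a compartmental model. The final model used one compartment each for prodrug and formed drug, a conversion rate constant, and linear first-order total clearance from both. Fit was judged by R², AIC, BIC and visual inspection. Estimates are mean ± SD.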

[5] = cited from earlier work
rats [6] = experiment: Regression of kidney colistin/colistin B concentrations against CR, BUN, SQS; type: in vivo; settings: 95% CI
rats [7] = experiment: PK-TD model, TD component; type: in vivo; settings: i.p., mean ± SD
How it was run: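 Plasma creatinine and BUN time courses were linked to plasma colistin/colistin B through an indirect hypothetical effect compartment. K_e is the rate constant from the central to the effect compartment. The effect was linear: E = E₀ + S·C_e, with E₀ the pre-dose baseline. T_lag was calculated as 1/K_e. Fit was judged by R², AIC, BIC and visual inspection. Parameters are mean ± SD.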

rats [8] = experiment: Renal histological examination; type: in vivo; settings: rat kidney; for maximal SQS: mean ± SD, SD
rats [9] = experiment: Maximal tolerability dose; type: in vivo; settings: intraperitoneal
rats [10] = experiment: Kidney injury biomarkers: plasma CR and BUN; type: in vivo; settings: rat plasma, mean ± SD
How it was run: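 Rats (male Sprague-Dawley) received one i.p. injection in saline, with a saline control group. Plasma came from serial heparinised jugular-vein samples, plus blood taken at sacrifice in a second cohort. Creatinine and blood urea nitrogen were measured on an automatic biochemical analyser. Peak levels and times to peak were taken from the time profiles and given as mean ± SD.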

[11] = single i.p. CMS or CMS-E2 20 mg/kg CBA
[12] = single i.p. CMS or CMS-E2 20 mg/kg CBA, SD
[13] = rats, single i.p. CMS or CMS-E2 20 mg/kg CBA
[14] = single i.p. CMS-E2 40 mg/kg CBA

## CC[C@H](C)CCCCC(=O)N[C@@H](CCN)C(=O)N[C@H](C(=O)N[C@@H](CCN)C(=O)N[C@H]1CCNC(=O)[C@H]([C@@H](C)O)NC(=O)[C@H](CCN)NC(=O)[C@H](CCN)NC(=O)[C@H](CC(C)C)NC(=O)[C@@H](CC(C)C)NC(=O)[C@H](CCN)NC1=O)[C@@H](C)O [colistin, Colistin] (X1-[Dab]T[Dab][Dab][Dab][dL]L[Dab][Dab]T; lactam 4-C)
[1]
  t1/2 in prior reports: 0.533 to 1.8 h
patients
  steady-state trough concentration associated with increased nephrotoxicity: > 2.2 mg/L
[2]; male, Sprague-Dawley, rat, ip, 10 mg/kg CBA, Kidney/plasma ratio of AUC0-inf, rats, single i.p. CMS 10 mg/kg CBA
  Kp: 31.6
[2]; male, Sprague-Dawley, rat, ip, 10 mg/kg CBA, Kidney/plasma ratio of Cmax, rats, single i.p. CMS 10 mg/kg CBA
  Kp: 13.7
[2]; male, Sprague-Dawley, rat, ip, 20 mg/kg CBA, Kidney/plasma ratio of AUC0-inf, rats, single i.p. CMS or CMS-E2 20 mg/kg CBA
  Kp: 26.1
[2]; male, Sprague-Dawley, rat, kidney cortex, ip, 10 mg/kg CBA, SD
  tissue level at time at 8 h: 3550 ± 594 ng/g
[2]; male, Sprague-Dawley, rat, kidney cortex, ip, 20 mg/kg CBA, SD
  tissue level at time at 24 h: 5970 ± 1850 ng/g
[2]; single i.p. CMS 10 mg/kg CBA
  AUC0-inf formed colistin/colistin B in kidneys: 64.7 µg·h/g
  Tmax formed colistin/colistin B in kidneys: 2 h
  t1/2 formed colistin/colistin B in kidneys: 1.21 h
[2]; single i.p. CMS 10 mg/kg CBA, SD
  Cmax formed colistin/colistin B in kidneys: 10.4 ± 3.13 µg/g
[2]; single i.p. CMS 20 mg/kg CBA
  AUC0-inf formed colistin/colistin B in kidneys: 603 µg·h/g
  t1/2 formed colistin/colistin B in kidneys: 6.23 h
[2]; [11]
  Tmax formed colistin/colistin B in kidneys: 6 h
[2]; [12]
  Cmax formed colistin/colistin B in kidneys: 53.6 ± 11.0 µg/g
[2]; [13]
  Kidney/plasma ratio of Cmax, colistin/colistin B: 12.7
[3]; single i.p. CMS 10 mg/kg CBA
  AUC0-inf formed colistin/colistin B in plasma: 2050 ± 371 ng·h/mL
  Cmax formed colistin/colistin B in plasma: 764 ± 123 ng/mL
  Tmax formed colistin/colistin B in plasma: 2.00 ± 0.00 h
  t1/2 formed colistin/colistin B in plasma: 0.74 ± 0.0768 h
[3]; [11]
  AUC0-inf formed colistin/colistin B in plasma: 23100 ± 7460 ng·h/mL
  Cmax formed colistin/colistin B in plasma: 3990 ± 1520 ng/mL
  Tmax formed colistin/colistin B in plasma: 3.55 ± 0.891 h
  t1/2 formed colistin/colistin B in plasma: 1.88 ± 0.672 h
[4]; single i.p. CMS 10 mg/kg CBA
  CLcolistin/colistin B (total body clearance): 2.57 ± 0.420 mL/min/kg
[5]
  fraction undergoing glomerular filtration into the tubular lumen: 18%
Rats [6]; ordered logistic regression
  regression coefficient between kidney concentration and SQS: 0.10
Rats [6]; simple linear regression
  regression coefficient between kidney concentration and contemporaneous BUN: 0.27
  regression coefficient between kidney concentration and contemporaneous CR: 0.74

## Colistin B methanesulphonate [CMS-E2]
Rats [7]; E = E0 + S·Ce
  S (slope between colistin/colistin B concentration in effect compartment and CR): 13.0 ± 3.52 mmol/g
Rats [7]; indirect link PK-TD model, effect = BUN
  Ke (rate from colistin/colistin B central compartment to effect compartment), BUN: 0.182 ± 0.164 h⁻¹
Rats [7]; indirect link PK-TD model, effect = plasma CR
  Ke (rate from colistin/colistin B central compartment to effect compartment), CR: 0.814 ± 0.524 h⁻¹
Rats [7]; reciprocal of Ke, effect = BUN
  Tlag (lag time), BUN: 11.9 ± 9.46 h
Rats [7]; reciprocal of Ke, effect = plasma CR
  Tlag (lag time), CR: 1.83 ± 1.05 h
Rats [8]; PAS stain, single i.p. CMS or CMS-E2 20 mg/kg CBA
  histological lesions during the first 2 h: No obvious histological lesion
Rats [8]; [11]
  maximal SQS: 0.667 ± 0.577
Rats [8]; single i.p. CMS-E2 20 mg/kg CBA
  histological damage at time points other than 4 h: no obvious damage was observed
Rats [8]; [14]
  recovery of histological damage at 24 h: all damage was completely recovered
  maximal SQS: 2.33 ± 1.16
[2]; [11]
  AUC0-inf CMS/CMS-E2 in kidneys: 289 µg·h/g
  Tmax CMS/CMS-E2 in kidneys: 2 h
  t1/2 CMS/CMS-E2 in kidneys: 0.56 h
[2]; [12]
  Cmax CMS/CMS-E2 in kidneys: 105 ± 25.3 µg/g
[2]; [14]
  AUC0-inf CMS/CMS-E2 in kidneys: 2496 µg·h/g
  Tmax CMS/CMS-E2 in kidneys: 4 h
  t1/2 CMS/CMS-E2 in kidneys: 2.02 h
[2]; single i.p. CMS-E2 40 mg/kg CBA, SD
  Cmax CMS/CMS-E2 in kidneys: 379 ± 85.5 µg/g
[2]; [13]
  Kidney/plasma ratio of Cmax, CMS/CMS-E2: 5.50
[2]; rats, single i.p. CMS-E2 40 mg/kg CBA
  Kidney/plasma ratio of Cmax, CMS/CMS-E2: 7.44
Rats [9]
  maximal tolerability dose: 40 mg/kg CBA
[3]; [11]
  AUC0-inf CMS/CMS-E2 in plasma: 37200 ± 10500 ng·h/mL
  CL/F CMS/CMS-E2: 9.90 ± 3.34 mL/min/kg
  Cmax CMS/CMS-E2 in plasma: 19100 ± 4500 ng/mL
  Tmax CMS/CMS-E2 in plasma: 0.500 ± 0.00 h
  Vd/F CMS/CMS-E2: 0.464 ± 0.108 L/kg
  t1/2 CMS/CMS-E2 in plasma: 0.573 ± 0.16 h
[3]; [14]
  AUC0-inf CMS/CMS-E2 in plasma: 226000 ± 125000 ng·h/mL
  CL/F CMS/CMS-E2: 4.18 ± 2.56 mL/min/kg
  Cmax CMS/CMS-E2 in plasma: 50900 ± 23500 ng/mL
  Tmax CMS/CMS-E2 in plasma: 1.75 ± 0.433 h
  Vd/F CMS/CMS-E2: 0.497 ± 0.278 L/kg
  t1/2 CMS/CMS-E2 in plasma: 1.57 ± 0.522 h
[4]; [14]
  CLCMS/CMS-E2 (total body clearance): 3.20 ± 1.74 mL/min/kg
  Ka CMS/CMS-E2 (absorption rate): 0.673 ± 0.208 h⁻¹
  V (volume of distribution): 0.291 ± 0.105 L/kg
Rats [10]; [11]
  peak BUN level: 12.4 ± 5.21 mmol/L
  peak CR level: 33.4 ± 3.44 µmol/L
  time of peak BUN: 6.00 ± 0.00 h
  time of peak CR level: 4.67 ± 1.89 h
Rats [10]; [14]
  peak BUN level: 23.0 ± 5.59 mmol/L
  peak CR level: 104 ± 40.4 µmol/L
  time of peak BUN: 11.1 ± 3.00 h
  time of peak CR level: 8.86 ± 3.18 h

From publication PMC12065821 (Scientific Reports, 2025)
